SENP8 block-1: inhibitors of human SENP8 protease; Q96LD8; inhibition, % at 10 µM; 1.2% of 330,000 active; purified SENP8, Z-RLRGG-aminoluciferin cleavage, luminescence; in the data active = inhibition above about 50%
Target sequence (Q96LD8 whole entry, looked up): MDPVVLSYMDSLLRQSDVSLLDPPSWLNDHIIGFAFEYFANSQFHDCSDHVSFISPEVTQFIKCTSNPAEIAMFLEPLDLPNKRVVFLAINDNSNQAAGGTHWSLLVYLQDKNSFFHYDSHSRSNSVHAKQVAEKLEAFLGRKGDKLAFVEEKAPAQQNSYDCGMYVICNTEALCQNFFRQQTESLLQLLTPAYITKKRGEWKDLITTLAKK
SENP1 inh: SENP1 (human) catalytic domain inhibition. recombinant SENP1 catalytic domain, CyPet-SUMO1-YPet FRET cleavage. inhibition, % at 10 µM. 0.21% of 360,000 active. AID 624204;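 active = inhibition at least 30% at 10 µM, raw YFP signal under a set limit, fluorescence ratio 0.5 to 1.5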;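 note: 0% = enzyme with DMSO and 100% = no enzyme wells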
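System: Recombinant human SENP1 catalytic domain, His6-tagged | Incubation: Enzyme reaction for 50 min at room temperature, dark | Medium: Tris pH 8 with BME, BSA, NP40 and catalase | Also added: 25 nM SUMO1 FRET substrate | Compound: 10 µM single point, 0.5% DMSO | Measured by: FRET fluorescence in CFP and YFP emission channels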
SENP7 block: blocks the human protease SENP7; 1.5% of 330,000 active; inhibition, % at 5 µM; AID 434973; recombinant SENP7, Z-RLRGG-aminoluciferin luminescence, 40 min; Q9BQF6;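 active = inhibition above about 50% at the single test dose, limit read from the data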;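 note: plate controls were DMSO with enzyme for no effect and no enzyme buffer wells for full effect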
SENP6 block: SENP6 protease inhibition; inhibition, % at 10 µM; 1.8% of 330,000 active; Recombinant SENP6 catalytic domain, aminoluciferin luminescence; Q9GZR1;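 active = inhibition above about 50% at the single tested dose, limit read from the data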;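 note: plate controls were DMSO wells with enzyme for no effect and DMSO wells lacking enzyme for full effect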
Target sequence (Q9GZR1 628-1112 limits assumed): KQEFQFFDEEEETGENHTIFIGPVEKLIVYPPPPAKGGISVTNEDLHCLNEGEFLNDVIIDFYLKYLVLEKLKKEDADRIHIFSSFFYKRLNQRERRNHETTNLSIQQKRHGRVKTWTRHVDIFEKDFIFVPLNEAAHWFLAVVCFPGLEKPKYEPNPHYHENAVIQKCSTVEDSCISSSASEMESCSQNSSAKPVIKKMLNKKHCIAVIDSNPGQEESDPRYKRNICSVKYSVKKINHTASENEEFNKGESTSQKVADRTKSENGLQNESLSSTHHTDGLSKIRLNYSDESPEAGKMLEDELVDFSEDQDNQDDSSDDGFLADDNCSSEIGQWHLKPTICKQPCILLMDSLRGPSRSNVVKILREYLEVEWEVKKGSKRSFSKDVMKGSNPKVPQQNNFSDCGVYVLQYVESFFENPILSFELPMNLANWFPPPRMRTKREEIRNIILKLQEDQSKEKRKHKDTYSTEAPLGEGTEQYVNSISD
SENP8 block-2: inhibitors of human SENP8 protease; AID 602440; inhibition, % at 20 µM; 0.64% of 360,000 active; recombinant SENP8, Nedd8 substrate fluorescence; Q96LD8; in the data active = inhibition mostly above about 40%, no sharp cut-off; inactive = mostly below about 27%
SENP8 confirm: confirmation of human SENP8 protease inhibitors | AID 488912 | 40% of 6,200 active | inhibition, % at 12.5 µM | Recombinant SENP8, Z-RLRGG-aminoluciferin luminescence, 60 min | shares compounds with SENP7 block;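 active = mean inhibition across replicates above about 50%, limit read from the data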
SENP6 confirm: confirmation of human SENP6 protease inhibitors; AID 488915; inhibition, % at 12.5 µM; shares compounds with SENP7 block; 58% of 6,200 active; recombinant SENP6, Z-RLRGG-aminoluciferin luminescence
SENP7 confirm: confirmation of human SENP7 protease inhibitors | recombinant SENP7, Z-RLRGG-aminoluciferin luminescence, 40 min | AID 488917 | inhibition, % at 12.5 µM | shares compounds with SENP7 block | 69% of 6,200 active
Casp3 select: caspase-3 inhibition (SENP selectivity assay). inhibition, % at 12.5 µM. AID 488918. shares compounds with SENP7 block. purified caspase-3, Z-DEVD-aminoluciferin luminescence, 60 min. 60% of 6,200 active;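 active = mean inhibition above about 50%, limit read from the data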;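 note: plate controls were enzyme with DMSO for no effect and wells without caspase-3 for full effect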
SENP luc ctr: luminescence interference (SENP counter-screen). shares compounds with SENP7 block. inhibition, % at 12.5 µM. Pre-incubated SENP8/Z-RLRGG-aminoluciferin, luciferase luminescence interference. 39% of 6,200 active;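 active = mean inhibition above about 50% when retested at one dose, limit read from the data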;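 note: plate controls were DMSO wells with completed reaction for no effect and substrate without enzyme for full effect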
* = called active by the depositor; i = inactive; / = not tested or not shown. An excerpt weighted towards active compounds, which were near 2.5% of everything screened.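 Rule for the calls, unless noted: active = mean inhibition above about 50% in the one-dose retest (limit read from the data); inactive = the rest.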

SMILES	SENP8 block-1	SENP1 inh	SENP7 block	SENP6 block	SENP8 block-2	SENP8 confirm	SENP6 confirm	SENP7 confirm	Casp3 select	SENP luc ctr
COc1cc(O)sc1C=Nc1ccc(Cl)cc1	82.3*	-30.8	91.5*	95.0*	-7.6	85.4*	86.9*	100.3*	84.0*	56.8*
O=c1sc2ccccc2c(N2CCOCC2)c1[N+](=O)[O-]	22.2	2.3	-1.4	56.7*	6.4	15.8	6.3	50.5*	69.8*	55.4*
Cc1cc(C(=O)N/N=C2\CC(=O)c3ccccc32)c(C)n1-c1ccccc1	54.0*	6.5	9.6	29.0	36.8	3.4	17.7	19.9	15.7	1.3
COc1ccc2nc(NC(=O)Nc3ccccc3)sc2c1	48.8	0.5	84.7*	68.4*	0.4	43.6	45.5	91.1*	51.5*	11.1
O=[N+]([O-])c1cccc(N=NNc2cccc([N+](=O)[O-])c2)c1	/	2.6	/	/	18.7	/	/	/	/	/
COc1ccc(Cn2c(C3CC3)nc3ccc(NC(=O)C4CC4)cc3c2=O)cc1	38.1	-1.9	67.3*	7.6	-93.0	8.6	3.1	91.5*	57.6*	-4.2
CCOc1ccccc1CNC(=O)CN1C(=O)CSc2ccc(S(=O)(=O)N3CCOCC3)cc21	5.4	0.9	5.3	7.3	9.4	/	/	/	/	/
O=C(Nc1ccc(C(=O)N2CCCCC2)cc1)c1cccs1	47.0	0.0	59.6*	65.5*	10.4	48.5	47.3	78.2*	82.8*	59.2*
COc1ccc(S(=O)(=O)NC(=O)C2(C)CCN2C(=O)C(C)(C)c2ccccc2)cc1 (centres undefined)	/	-0.3	/	/	12.8	/	/	/	/	/
O=C(/C=C/c1ccccc1Br)c1ccc2c(c1)OCO2	91.4*	1.9	91.6*	94.1*	13.7	72.1*	73.8*	63.5*	59.8*	53.7*
O=C(Nc1ccc(OCc2ccccc2)cc1)c1cccs1	58.3*	0.3	83.8*	69.5*	17.5	40.6	60.3*	92.7*	72.9*	-0.3
COC(=O)c1sccc1N/N=C/c1ccc(OC)c(OC)c1OC	2.3	-1.5	3.2	20.8	-404.8	/	/	/	/	/
CS(=O)(=O)N1CCC(C(=O)Nc2cc(Cl)c(Cl)cc2Cl)CC1	-5.0	0.7	5.7	11.7	12.9	/	/	/	/	/
COc1cc(/C=N/N=C(\N)c2nonc2N)ccc1O	88.8*	11.9	93.8*	93.4*	14.0	92.7*	92.1*	99.0*	94.4*	92.2*
O=C(CN1C(=O)/C(=C/c2ccccc2F)Sc2ccccc21)NCC1CCCO1 (centres undefined)	6.3	-2.5	8.9	-15.0	-7.6	/	/	/	/	/
COc1ccc(NC(=O)c2cccs2)cc1	15.8	-0.1	31.3	59.7*	38.5	33.9	30.6	73.9*	78.6*	61.5*
COc1ccc(-c2ccc(C(=O)NCc3ccc(N(C)C)cc3)c3occc23)c(C)c1	/	1.0	/	/	0.7	/	/	/	/	/
O=C(c1ccc(-c2ccccc2Cl)o1)N1CCCCCCC1	/	-1.7	/	/	9.6	/	/	/	/	/
O=C(N/N=C\c1ccc([N+](=O)[O-])s1)c1cncc(Br)c1	8.8	-2.4	15.0	69.7*	36.9	-0.5	18.7	-7.0	3.7	3.5
Nc1ccccc1/C=C/c1ccccc1N	/	-105.0	/	/	i	/	/	/	/	/
C/C(Cl)=C\Cn1c(O)c(N=NC(N)=S)c2cc(Br)ccc21	-9.3	4.7	-4.2	-12.5	17.1	/	/	/	/	/
Cc1cccc(S(=O)(=O)Nc2cccc3c2C(=O)c2ccccc2-3)c1	-4.2	77.5	-5.2	1.0	16.6	/	/	/	/	/
Cc1ccccc1NC(=O)CCC(=O)OCCCC(F)(F)C(F)(F)F	-12.3	1.4	4.5	-10.2	2.5	/	/	/	/	/
O=C(NNS(=O)(=O)c1ccccc1)c1ccc([N+](=O)[O-])cc1	-10.2	1.7	67.6*	-3.2	14.3	8.4	9.1	11.3	4.4	-2.8
O=S(=O)(O)c1cc(O)c2c(O)c(N=Nc3cc(Cl)ccc3O)c(S(=O)(=O)O)cc2c1	19.6	-0.7	10.0	27.9	29.8	/	/	/	/	/
SMILES	SENP8 block-1	SENP1 inh	SENP7 block	SENP6 block	SENP8 block-2	SENP8 confirm	SENP6 confirm	SENP7 confirm	Casp3 select	SENP luc ctr
CC(C)(C)c1ccc(C(=O)NCCOc2ccccc2)cc1	37.9	0.4	54.1*	56.5*	5.1	-5.2	35.7	79.8*	/	-0.8
CCOc1cccc(C(=O)Nc2cccc(C(C)=O)c2)c1	-14.3	0.5	-7.1	-8.6	13.0	/	/	/	/	/
O=C(Nc1ccc2c(c1)OCCO2)c1ccccc1	60.7*	2.2	79.0*	67.8*	5.3	4.2	61.0*	90.3*	87.1*	67.6*
CCOc1ccc(N=C(C)C2=C(O)c3ccccc3C2=O)cc1	78.2*	0.0	84.3*	85.2*	30.4	29.1	31.7	45.8	31.1	12.0
CC(C)OCCCNC1=C(Cl)C(=O)c2ccccc2C1=O	22.5	1.8	16.6	62.5*	68.2*	25.2	51.2*	14.6	17.9	15.2
COc1ccc(/C=C2\CCc3ccccc3C2=O)cc1OC	33.0	-13.2	25.2	52.3*	1.4	69.0*	62.5*	61.9*	27.1	41.9
CCOC(=O)CN1N=C(/C=C/c2ccc(C)cc2)CCC1=O	-4.8	2.8	-1.3	0.1	16.1	/	/	/	/	/
Oc1ccccc1-c1cc(-c2cccc(F)c2)n[nH]1	88.3*	3.9	88.0*	92.9*	9.5	95.0*	95.1*	100.1*	64.4*	73.6*
Cc1c(C(=O)Nc2ccc3c(c2)OCO3)oc2ccccc12	58.4*	1.1	67.3*	70.3*	2.2	75.0*	74.6*	92.5*	59.0*	64.6*
O=C(CCCN1C(=O)NC2(CCCC2)C1=O)NCc1ccccc1	-3.1	-1.0	5.7	-12.5	6.5	/	/	/	/	/
Cc1cnc(C(=O)OCC(=O)NC2CCCCCCC2)cn1	0.2	2.6	5.0	-4.9	16.0	/	/	/	/	/
O=C(Nc1cccc(Cl)c1)Nc1nccs1	-4.0	0.5	24.5	35.1	1.0	/	/	/	/	/
CCOC(=O)CCC(=O)Nc1ccc([N+](=O)[O-])cc1C	-0.5	1.0	2.7	7.3	11.8	/	/	/	/	/
O=c1oc2cc(O)c(Cl)cc2c2ccccc12	34.2	34.8	11.4	60.9*	-89.1	50.2*	45.4	73.3*	67.9*	37.8
Cc1cccc(NC(=O)c2cc3ccccc3o2)c1	86.6*	1.0	93.9*	93.5*	9.8	7.9	94.0*	101.4*	91.2*	92.4*

Bioassay records from PubChem BioAssay.
